According to ChEMBL document CHEMBL6078712, “Triterpenoid phthalimides as selective anti-cancer agents targeting mitochondrial apoptosis” (Eur J Med Chem, 2025):
Activity calls are given as the source filed them. No cut-off for these calls is given here.

Columns and labels:
CCRF-CEM [1] = test: Induction of apoptosis in human CCRF-CEM cells assessed as viable cells at 5 times IC50 incubated for 24 hrs by Annexin V-FITC and PI staining based flow cytometric analysis (reference value: 97.4 %); type: functional
Summary of the method: (§1)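 Washed in Ca2+-containing binding buffer, then stained 15 min at room temperature in the dark with Annexin V-FITC and propidium iodide (PI at half the kit-recommended level). Read at once by flow cytometry with a 488 nm laser, ≥10,000 cells. Debris excluded; quadrants viable, early apoptotic, late apoptotic/necrotic, necrotic. Three independent experiments.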

CCRF-CEM [2] = test: Induction of cell cycle arrest in human CCRF-CEM cells assessed as downregulation of Cyclin A expression at 5 times IC50 incubated for 24 hrs by Western blotting analysis; type: functional, cell-based
Summary of the method: (§2)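 30 µg protein per lane on SDS-PAGE, transferred to nitrocellulose, blocked in 5 % BSA/TBS-Tween. Primary antibodies overnight at 4 °C (Akt, P-Akt Ser473, STAT-3, caspase-3, PARP, cyclin D, cyclin A, Bcl-xL, Bak, Bid, Bim), then HRP secondary and ECL detection. GAPDH as loading control.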

CCRF-CEM [3] = test: Induction of cell cycle arrest in human CCRF-CEM cells assessed as increase in accumulation of G0/G1 phase at 5 times IC50 incubated for 24 hrs by RNase/PI staining based flow cytometry; type: functional
Summary of the method: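 Propidium iodide staining and flow cytometry with a 488 nm laser, ≥10,000 intact cells. Phase proportions compared with untreated cells; SEM of three independent experiments.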

U2OS = test: Cytotoxicity against human U2OS cells assessed as inhibition of cell growth incubated for 72 hrs by MTS assay; type: functional, cell-based
Summary of the method: (§3)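 MTS assay on eight human cancer lines and two non-tumour fibroblast lines. IC50 is the concentration that inhibits cell growth by 50 %. SD typically up to 15 % of the mean.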

[4] = Stability in human plasma assessed as compound remaining at 2 uM incubated for 60 mins by RF-MS analysis; type: ADME, cell-free; details: read-out: Stability
Summary of the method: (§4)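 Human plasma stability, plasma protein binding and liver microsome stability, each run in triplicate. Error deviations below 10 %.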

[5] = Stability in human plasma assessed as compound remaining at 2 uM incubated for 120 mins by RF-MS analysis; type: ADME, cell-free; details: read-out: Stability; summary of the method: as §4
CCRF-CEM [6] = test: Induction of cell cycle arrest in human CCRF-CEM cells assessed as downregulation of total AKT expression at 5 times IC50 incubated for 24 hrs by Western blotting analysis; type: functional, cell-based; summary of the method: as §2
[7] = Cytotoxicity against human K562-Tax cells assessed as inhibition of cell growth incubated for 72 hrs by MTS assay; type: functional, cell-based; summary of the method: as §3
K562 = test: Cytotoxicity against human K562 cells assessed as inhibition of cell growth incubated for 72 hrs by MTS assay; type: functional, cell-based; details: K562, 72 h; summary of the method: as §3
CCRF-CEM [8] = test: Inhibition of RNA synthesis in human CCRF-CEM cells at 1 times IC50 incubated for 24 hrs by BrU incorporation based flow cytometry; type: functional
Summary of the method: (§5)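 Fixed in 1 % paraformaldehyde/0.05 % NP-40 (15 min at room temperature, then 4 °C overnight). Stained with cross-reacting anti-BrdU plus FITC secondary (45 min each), then PI/RNase A. Flow cytometry; % BrU-positive cells.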

[9] = Metabolic stability in human liver microsomes assessed as parent compound remaining at 2 uM incubated for 15 mins in presence of NADPH by RF-MS analysis; type: ADME, Microsome; details: read-out: Stability; summary of the method: as §4
CCRF-CEM [10] = test: Cytotoxicity against human CCRF-CEM cells assessed as inhibition of cell growth incubated for 72 hrs by MTS assay; type: functional, cell-based; summary of the method: as §3
CCRF-CEM [11] = test: Induction of apoptosis in human CCRF-CEM cells assessed as downregulation of caspase-3 expression at 5 times IC50 incubated for 24 hrs by Western blotting analysis; type: functional, cell-based; summary of the method: as §2
HCT 116 TP53(-/-) = test: Cytotoxicity against human HCT116-p53-null cells assessed as inhibition of cell growth incubated for 72 hrs by MTS assay; type: functional, cell-based; summary of the method: as §3
CCRF-CEM [12] = test: Induction of apoptosis in human CCRF-CEM cells assessed as upregulation of BID expression at 1 to 5 times IC50 incubated for 24 hrs by Western blotting analysis; type: functional, cell-based; summary of the method: as §2
CCRF-CEM [13] = test: Induction of apoptosis in human CCRF-CEM cells assessed as necrotic cells at 1 times IC50 incubated for 24 hrs by Annexin V-FITC and PI staining based flow cytometric analysis (reference value: 0.4 %); type: functional; summary of the method: as §1
CCRF-CEM [14] = test: Induction of apoptosis in human CCRF-CEM cells assessed as late apoptotic cells at 5 times IC50 incubated for 24 hrs by Annexin V-FITC and PI staining based flow cytometric analysis (reference value: 0.4 %); type: functional; summary of the method: as §1
CCRF-CEM [15] = test: Induction of apoptosis in human CCRF-CEM cells assessed as early apoptotic cells at 5 times IC50 incubated for 24 hrs by Annexin V-FITC and PI staining based flow cytometric analysis (reference value: 2.1 %); type: functional; summary of the method: as §1
CCRF-CEM [16] = test: Induction of cell cycle arrest in human CCRF-CEM cells assessed as downregulation of total STAT3 expression at 5 times IC50 incubated for 24 hrs by Western blotting analysis; type: functional, cell-based; summary of the method: as §2
CCRF-CEM [17] = test: Induction of apoptosis in human CCRF-CEM cells assessed as necrotic cells at 5 times IC50 incubated for 24 hrs by Annexin V-FITC and PI staining based flow cytometric analysis (reference value: 0.4 %); type: functional; summary of the method: as §1
CCRF-CEM [18] = test: Induction of cell cycle arrest in human CCRF-CEM cells assessed as downregulation of Cyclin D expression at 5 times IC50 incubated for 24 hrs by Western blotting analysis; type: functional, cell-based; summary of the method: as §2
CCRF-CEM [19] = test: Induction of apoptosis in human CCRF-CEM cells assessed as downregulation of BCL-XL expression at 5 times IC50 incubated for 24 hrs by Western blotting analysis; type: functional, cell-based; summary of the method: as §2
HCT-116 = test: Cytotoxicity against human HCT-116 cells assessed as inhibition of cell growth incubated for 72 hrs by MTS assay; type: functional, cell-based; details: HCT-116, 72 h; summary of the method: as §3
CCRF-CEM [20] = test: Induction of apoptosis in human CCRF-CEM cells assessed as viable cells at 1 times IC50 incubated for 24 hrs by Annexin V-FITC and PI staining based flow cytometric analysis (reference value: 97.4 %); type: functional; summary of the method: as §1
Mitochondrial membrane [21] = test: Induction of mitochondrial membrane potential depolarization in human CCRF-CEM cells assessed as fold increase in fluorescence intensity at 5 times IC50 incubated for 24 hrs by JC-1 staining based flow cytometry; type: cell membranes
CCRF-CEM [22] = test: Induction of apoptosis in human CCRF-CEM cells assessed as early apoptotic cells at 1 times IC50 incubated for 24 hrs by Annexin V-FITC and PI staining based flow cytometric analysis (reference value: 2.1 %); type: functional; summary of the method: as §1
[23] = Stability in human plasma assessed as compound remaining at 2 uM incubated for 15 mins by RF-MS analysis; type: ADME, cell-free; details: read-out: Stability; summary of the method: as §4
Mitochondrial membrane [24] = test: Induction of mitochondrial membrane potential depolarization in human CCRF-CEM cells assessed as fold increase in fluorescence intensity incubated for 24 hrs by JC-1 staining based flow cytometry; type: cell membranes
CCRF-CEM [25] = test: Inhibition of RNA synthesis in human CCRF-CEM cells at 5 times IC50 incubated for 24 hrs by BrU incorporation based flow cytometry; type: functional; summary of the method: as §5
CCRF-CEM [26] = test: Induction of apoptosis in human CCRF-CEM cells assessed as upregulation of BIM expression at 1 to 5 times IC50 incubated for 24 hrs by Western blotting analysis; type: functional, cell-based; summary of the method: as §2
[27] = Stability in human plasma assessed as compound remaining at 2 uM incubated for 30 mins by RF-MS analysis; type: ADME, cell-free; details: read-out: Stability; summary of the method: as §4
CCRF-CEM [28] = test: Inhibition of DNA synthesis in human CCRF-CEM cells at 5 times IC50 incubated for 24 hrs by BrdU incorporation based flow cytometry; type: functional
Summary of the method: (§6)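 Fixed in ice-cold 70 % ethanol, DNA denatured in 2 M HCl for 30 min, neutralised with borax. Stained with anti-BrdU plus FITC secondary, then PI/RNase A for 1 h. Flow cytometry; % BrdU-positive cells.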

[29] = Cytotoxicity against human MRC5 cells assessed as inhibition of cell growth incubated for 72 hrs by MTS assay; type: toxicity, cell-based; summary of the method: as §3
CEM-DNR = test: Cytotoxicity against human CEM-DNR cells assessed as inhibition of cell growth incubated for 72 hrs by MTS assay; type: functional, cell-based; summary of the method: as §3
[30] = Metabolic stability in human liver microsomes assessed as parent compound remaining at 2 uM incubated for 30 mins in presence of NADPH by RF-MS analysis; type: ADME, Microsome; details: read-out: Stability; summary of the method: as §4
CCRF-CEM [31] = test: Induction of apoptosis in human CCRF-CEM cells assessed as late apoptotic cells at 1 times IC50 incubated for 24 hrs by Annexin V-FITC and PI staining based flow cytometric analysis (reference value: 0.4 %); type: functional; summary of the method: as §1
[32] = Metabolic stability in human liver microsomes assessed as parent compound remaining at 2 uM incubated for 60 mins in presence of NADPH by RF-MS analysis; type: ADME, Microsome; details: read-out: Stability; summary of the method: as §4
CCRF-CEM [33] = test: Inhibition of DNA synthesis in human CCRF-CEM cells at 1 times IC50 incubated for 24 hrs by BrdU incorporation based flow cytometry; type: functional; summary of the method: as §6
[34] = Cytotoxicity against human BJ cells assessed as inhibition of cell growth incubated for 72 hrs by MTS assay; type: toxicity, cell-based; summary of the method: as §3
A549 = test: Cytotoxicity against human A549 cells assessed as inhibition of cell growth incubated for 72 hrs by MTS assay; type: functional, cell-based; details: A549, 72 h; summary of the method: as §3
[35] = Plasma protein binding in human assessed as fraction bound at 10 uM incubated for 4 hrs by rapid equilibrium dialysis based RF-MS analysis; type: ADME, cell-free; details: read-out: PPB (converted); summary of the method: as §4

remaining at 1 h, 2 µM [4]: 93% | remaining at 2 h, 2 µM [5]: 89% | remaining at 0.25 h, 2 µM [9]: 100% | fold change (FC) (Mitochondrial membrane [21]): > 20 | remaining at 0.25 h, 2 µM [23]: 106% | Activity (Mitochondrial membrane [24]): Dose-dependent-effect | remaining at 0.5 h, 2 µM [27]: 92% | remaining at 0.5 h, 2 µM [30]: 102% | remaining at 1 h, 2 µM [32]: 97% | fraction unbound at 4 h, 10 µM [35]: 0.37
Structure (SMILES): CC1(C)[C@@H](O)CC[C@]2(C)[C@H]3CC[C@@H]4[C@H]5[C@H](c6cc7c(c(-c8ccccc8)c6)C(=O)N(c6ccc(N)cc6)C7=O)CC[C@]5(C(=O)O)CC[C@@]4(C)[C@]3(C)CC[C@@H]12
Activity (CCRF-CEM [1]): 87.5% | Activity (CCRF-CEM [2]): Active | Activity (CCRF-CEM [3]): Active | IC50 (U2OS): 15.6 µM | Activity (CCRF-CEM [6]): Active; Slight Activity Observed | IC50 [7]: 4.34 µM | IC50 (K562): 20.9 µM | inhibition (INH) (CCRF-CEM [8]): 24% | IC50 (CCRF-CEM [10]): 4.09 µM | Activity (CCRF-CEM [11]): Active | IC50 (HCT 116 TP53(-/-)): 17.1 µM | Activity (CCRF-CEM [12]): Active | Activity (CCRF-CEM [13]): 0% | Activity (CCRF-CEM [14]): 4.7% | Activity (CCRF-CEM [15]): 7.8% | Activity (CCRF-CEM [16]): Active | Activity (CCRF-CEM [17]): 0% | Activity (CCRF-CEM [18]): Active | Activity (CCRF-CEM [19]): Active | IC50 (HCT-116): 12 µM | Activity (CCRF-CEM [20]): 92.4% | Activity (CCRF-CEM [22]): 4.8% | inhibition (INH) (CCRF-CEM [25]): 45.4% | Activity (CCRF-CEM [26]): Active | inhibition (INH) (CCRF-CEM [28]): 13.6% | IC50 at 72 h [29]: 19.4 µM | IC50 (CEM-DNR): 6.29 µM | Activity (CCRF-CEM [31]): 2.8% | inhibition (INH) (CCRF-CEM [33]): 30% | IC50 at 72 h [34]: 40.6 µM | IC50 (A549): 21 µM
